Screening data deposited in PubChem by Broad Institute.
Only some compounds are listed: those with a hit (about 5.8% of all), similar ones and a draw of the others.
GASC1 inh = KDM4C (human) demethylase inhibition | inhibition, % at 12.5 µM | GST-KDM4C 2-372, H3K9me3 peptide, LANCE TR-FRET | actives 0.15% (n = 96,000);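 active = mean replicate inhibition above about 25%, with at least 55% of replicates also reaching it, limit read from the data, passing the limit was not always enough; inconclusive = only one of those two conditions met; inactive = neither condition met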
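System: N-terminal GST-fused human GASC-1 (KDM4C) fragment, residues 2-372; amount: enzyme final amount 10 nM; incubation: reaction 30 min RT, detection step 1 h RT; medium: HEPES buffer, pH 7.5, plus ascorbate; technique: LANCE TR-FRET, Eu antibody, ULight-streptavidin, EDTA, ex 340 nm, em 618/671 nm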
IDH1 R132H inh = IDH1 R132H (human) inhibition | IDH1 R132H reductase, diaphorase/resazurin fluorescence, 60 min | inhibition, % at 10 µM | O75874 | actives 0.18% (n = 70,000); in the data active = inhibition above about 34%; inconclusive = no clear call, values can overlap the other calls; inactive = below about 11%;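 also: 0% = DMSO and 100% = no enzyme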
Target sequence (O75874 whole entry R132H): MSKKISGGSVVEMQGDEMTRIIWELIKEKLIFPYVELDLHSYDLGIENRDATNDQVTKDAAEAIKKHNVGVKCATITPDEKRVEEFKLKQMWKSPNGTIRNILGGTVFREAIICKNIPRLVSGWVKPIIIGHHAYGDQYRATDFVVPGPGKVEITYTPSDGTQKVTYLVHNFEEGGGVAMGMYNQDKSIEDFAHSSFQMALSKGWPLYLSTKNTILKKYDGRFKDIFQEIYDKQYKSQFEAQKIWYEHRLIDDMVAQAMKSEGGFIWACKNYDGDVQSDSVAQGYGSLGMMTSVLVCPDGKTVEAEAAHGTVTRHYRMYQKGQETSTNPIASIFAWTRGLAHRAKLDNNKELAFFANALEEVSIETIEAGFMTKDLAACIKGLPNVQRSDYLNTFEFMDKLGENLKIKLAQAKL
Pf Dd2 inh = blocks growth of Plasmodium falciparum Dd2 parasites. actives 2.3% (n = 94,000). P. falciparum Dd2 growth, SYBR Green, 72 h; stronger effect = lower value. activity change, % at 10 µM. AID 1159554; in the data active = activity change below about -80%; inconclusive = no clear call, values can overlap the other calls
T cruzi growth-1 = blocks T. cruzi growth in NIH3T3 culture. T. cruzi beta-gal in NIH3T3, GalScreen luminescence, 90 h. inhibition, % at 8.34 µM. actives 5.9% (n = 77,000);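 active = mean inhibition above about 93%, with at least 55% of replicates each passing it, limit read from the data, passing the limit was not always enough; inconclusive = only one of those two conditions holds; inactive = neither condition holds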
T cruzi growth-2 = blocks T. cruzi growth in NIH3T3 host cells; T. cruzi beta-gal in NIH3T3, GalScreen luminescence, 90 h; AID 651739; inhibition, % at 8.35 µM; shares compounds with T cruzi growth-1; actives 72% (n = 5,600);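 active = mean replicate inhibition above about 95% and at least 55% of replicates individually reaching it, limit read from the data; inconclusive = only one of the two criteria is met; inactive = neither criterion is met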
T cruzi growth-3 = Trypanosoma cruzi proliferation inhibition; shares compounds with T cruzi growth-1; T. cruzi beta-gal in NIH3T3, GalScreen luminescence, 90 h; inhibition, % at 2.09 µM; actives 21% (n = 5,600); AID 651740;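 active = mean inhibition above about 95%, with at least 55% of replicates also reaching it, limit read from the data; inconclusive = meets just one of the two conditions; inactive = meets neither condition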;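 also: plate controls were neutral control median for no effect and positive control median for full effect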
NIH3T3 tox = kills mouse NIH/3T3 fibroblasts. shares compounds with T cruzi growth-1. NIH/3T3 viability, CellTiter-Glo ATP luminescence, 90 h. cytotoxicity (signal decrease), % at 8.35 µM. actives 14% (n = 5,600). AID 651742;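 active = mean signal decrease across replicates above about 35% based on untreated-well scatter, with enough replicates individually passing, limit read from the data; inconclusive = no rule stated though some were filed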;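 also: 0% = median of neutral control wells and 100% = median of positive control wells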
3T3 cytotox 2 = NIH/3T3 (mouse) viability loss. AID 651744. inhibition, % at 24.9 µM. shares compounds with T cruzi growth-1. NIH/3T3 viability, CellTiter-Glo ATP luminescence, 90 h. actives 56% (n = 5,600);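 active = mean loss of cell viability signal at or above a set limit, and enough replicates individually reaching it; inconclusive = meets only the mean limit or only the replicate share; inactive = meets neither condition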;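 also: 0% = median of neutral control wells and 100% = median of positive control wells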
* = called active by the depositor; ? = inconclusive; . = not tested or not shown.

SMILES | GASC1 inh | IDH1 R132H inh | Pf Dd2 inh | T cruzi growth-1 | T cruzi growth-2 | T cruzi growth-3 | NIH3T3 tox | 3T3 cytotox 2
O=S(=O)(c1ccccc1)N1CCCCN2[C@H](CO)[C@H](c3ccc(-c4ccccc4F)cc3)[C@@H]2C1 | 1 | . | 20 | 103* | 106* | 84 | -9 | 42*
C[C@H]1CN([C@@H](C)CO)C(=O)c2cc(NS(=O)(=O)c3ccccc3)ccc2O[C@H]1CN(C)Cc1ccc(C(F)(F)F)cc1 | 0 | 0 | -65 | ? | 106* | 62 | 16 | 8
C[C@@H]1CCCCO[C@@H](CN(C)C(=O)Nc2ccccc2)[C@H](C)CN([C@@H](C)CO)C(=O)c2cc(NC(=O)Nc3ccccc3)ccc2O1 | -1 | 0 | 8 | ? | 89 | 40 | -38 | -7
CNC[C@H]1Oc2cc(C#Cc3cccc(F)c3)ccc2S(=O)(=O)N([C@H](C)CO)C[C@@H]1C | -3 | 1 | -78 | ? | 104* | 62 | 31 | 105*
C[C@@H]1CN([C@H](C)CO)C(=O)c2cccc(NC(=O)c3ccncc3)c2O[C@H]1CN(C)Cc1ccc(-c2ccccc2)cc1 | 1 | . | -79 | 107* | 94 | 85 | 50* | 41*
COc1ccc(CN(C)C[C@H]2OCCCC[C@@H](C)Oc3ccc(NC(=O)Nc4ccc(C(F)(F)F)cc4)cc3C(=O)N([C@H](C)CO)C[C@@H]2C)cc1 | . | . | -66 | 75 | . | . | . | .
C[C@@H]1CN([C@@H](C)CO)C(=O)Cc2cc(NS(=O)(=O)c3ccc(Cl)cc3)ccc2O[C@H]1CN(C)Cc1ccc(Cl)c(Cl)c1 | -2 | 0 | -10 | ? | 82 | 87 | 42* | 104*
Cc1ccccc1S(=O)(=O)N1CC[C@@H]2[C@H]1c1cc(-c3ccccc3F)ccc1N[C@@H]2CO | 0 | . | 2 | -11 | . | . | . | .
CNC[C@@H]1Oc2ccc(NC(=O)Nc3ccc(F)cc3)cc2CC(=O)N([C@@H](C)CO)C[C@H]1C | 1 | 2 | 7 | . | . | . | . | .
N#C[C@@H]1[C@H](c2ccc(C#CCC3CCCC3)cc2)[C@@H](CO)N1C(=O)c1ccccn1 | -4 | . | -36 | 100* | 99* | 109* | 5 | 107*
O=S(=O)(Cc1ccccc1)N1CCCCN2[C@H](CO)[C@@H](c3ccc(-c4cncnc4)cc3)[C@@H]2C1 | -1 | . | -9 | 65 | . | . | . | .
CO[C@@H](CN(C)C(=O)Nc1ccc(Cl)cc1)[C@@H](C)CN(Cc1ccccc1Cl)[C@@H](C)CO | 0 | 0 | -55 | 109* | 102* | 49 | 39* | 54*
COc1cccc(-c2ccc([C@@H]3[C@H](CO)N4CCCCN(CC5CCOCC5)C[C@@H]34)cc2)c1 | . | . | -50 | 50 | . | . | . | .
C[C@@H]1CN([C@@H](C)CO)S(=O)(=O)c2ccc(C3=CCCC3)cc2O[C@@H]1CN(C)Cc1ccccc1F | 1 | . | -77 | 114* | 99* | 110* | -4 | 104*
CC(C)CC#Cc1ccc2c(c1)O[C@@H](CN(C)Cc1cccnc1)[C@@H](C)CN([C@@H](C)CO)S2(=O)=O | -1 | 10 | . | 108* | 108* | 90 | 30 | 107*
C[C@H]1CCCCO[C@H](CN(C)S(=O)(=O)c2ccc(Cl)cc2)[C@@H](C)CN([C@@H](C)CO)C(=O)c2cc(NC(=O)CCC(F)(F)F)ccc2O1 | -2 | 4 | -73 | 105* | 103* | 70 | 0 | 19
O=C(NC1CCC1)[C@@H]1[C@@H](CO)[C@@H]2Cn3c(ccc(-c4ccc(F)cc4)c3=O)[C@H]1N2Cc1cocn1 | 1 | . | 12 | . | . | . | . | .
CC(=O)Nc1cccc(-c2nnc(SCC(=O)Nc3ccccc3F)n2C)c1 | . | 0 | . | . | . | . | . | .
